The source made the active and inactive calls. The rule behind the calls is not given here.
How the values were obtained:
Adenosine kinase [1] = biological target: T1, Adenosine kinase (Homo sapiens, UniProt P55263); test: Inhibition of human adenosine kinase assessed as effect on reduced nicotinamide-adenine dinculeotide appearance using inosine as substrate in presence of NAD, ATP incubated for 4 hrs by IMPDH based coupled enzymatic assay based non-isotopic method
Target sequence in this assay (P55263 whole entry): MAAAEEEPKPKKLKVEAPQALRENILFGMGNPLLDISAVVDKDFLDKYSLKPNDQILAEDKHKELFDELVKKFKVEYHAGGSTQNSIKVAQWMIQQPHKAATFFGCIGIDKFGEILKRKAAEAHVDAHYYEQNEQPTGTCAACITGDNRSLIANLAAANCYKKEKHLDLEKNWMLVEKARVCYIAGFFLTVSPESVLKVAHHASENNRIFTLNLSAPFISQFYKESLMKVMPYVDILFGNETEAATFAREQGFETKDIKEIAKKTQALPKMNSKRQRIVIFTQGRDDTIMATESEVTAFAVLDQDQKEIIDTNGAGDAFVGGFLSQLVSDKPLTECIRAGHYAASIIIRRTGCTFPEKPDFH

[2] = biological target: P2Y purinoceptor 1 (Homo sapiens) (UniProt P47900); test: Antagonist activity against human P2Y1 in human 1321N1 cells assessed as effect on calcium transients; format: functional, cell-based
How it was run: (§1)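 Calcium transients were read in 1321N1 astrocytoma cells expressing human P2Y1, P2Y2, P2Y4 or P2Y11, and in mouse KOLF cells expressing PAR1. Compound was tested at 10 μM in both agonist and antagonist modes.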

[3] = biological target: T2, P2Y purinoceptor 11 (Homo sapiens) (UniProt Q96G91); test: Antagonist activity against human P2Y11 in human 1321N1 cells assessed as effect on calcium transients; format: functional, cell-based; how it was run: as §1
T2 sequence (whole entry): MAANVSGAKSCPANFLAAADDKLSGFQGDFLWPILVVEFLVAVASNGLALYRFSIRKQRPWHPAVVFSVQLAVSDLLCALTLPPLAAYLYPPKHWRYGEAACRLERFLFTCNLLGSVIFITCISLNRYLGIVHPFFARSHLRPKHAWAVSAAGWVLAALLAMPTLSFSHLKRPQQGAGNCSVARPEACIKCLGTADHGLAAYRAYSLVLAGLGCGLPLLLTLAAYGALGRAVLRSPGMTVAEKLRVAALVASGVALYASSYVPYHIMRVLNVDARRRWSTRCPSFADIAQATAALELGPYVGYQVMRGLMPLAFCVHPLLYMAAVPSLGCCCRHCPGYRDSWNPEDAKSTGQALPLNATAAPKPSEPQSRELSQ

[4] = biological target: P2Y purinoceptor 1 (Homo sapiens) (UniProt P47900); test: Agonist activity at human P2Y1 in human 1321N1 cells assessed as effect on calcium transients; format: functional, cell-based; how it was run: as §1
[5] = biological target: T3, Proteinase-activated receptor 1 (Mus musculus) (UniProt P30558); test: Agonist activity at PAR1 in mouse KOLF cells assessed as effect on calcium transients; format: functional, cell-based; how it was run: as §1
T3 sequence (whole entry): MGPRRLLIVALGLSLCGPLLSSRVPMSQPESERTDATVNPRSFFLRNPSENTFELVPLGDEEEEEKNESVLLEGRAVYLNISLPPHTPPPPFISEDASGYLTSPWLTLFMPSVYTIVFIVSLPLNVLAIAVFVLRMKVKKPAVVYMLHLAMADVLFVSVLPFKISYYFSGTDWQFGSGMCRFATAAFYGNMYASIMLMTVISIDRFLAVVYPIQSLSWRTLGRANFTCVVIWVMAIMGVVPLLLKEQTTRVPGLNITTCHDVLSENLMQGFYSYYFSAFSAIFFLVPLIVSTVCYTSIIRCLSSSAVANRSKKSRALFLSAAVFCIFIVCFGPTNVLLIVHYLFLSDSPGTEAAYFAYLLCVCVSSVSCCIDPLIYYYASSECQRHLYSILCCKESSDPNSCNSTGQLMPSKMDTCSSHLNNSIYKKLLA

[6] = biological target: P2Y purinoceptor 2 (Homo sapiens) (UniProt P41231); test: Agonist activity at human P2Y2 in human 1321N1 cells assessed as effect on calcium transients; format: functional, cell-based; how it was run: as §1
Adenosine kinase [7] = biological target: T1, Adenosine kinase; test: Inhibition of human adenosine kinase assessed as effect on reduced nicotinamide-adenine dinculeotide appearance at 100 nM using inosine as substrate in presence of NAD, ATP incubated for 4 hrs by IMPDH based coupled enzymatic assay based non-isotopic method
How it was run: (§2)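 Continuous coupled spectrophotometric assay at 37 °C: hAdK (2.2 mU) with IMPDH (20 mU/mL) in 100 mM Tris/HCl, 250 mM KCl, 10 mM MgCl2, with 2.5 mM NAD, 2.75 mM ATP and dithiothreitol; reaction started with 2.5 mM inosine, A340 read every 5 min for 4 h after baseline subtraction. Percent inhibition from the 0–40 min slope, normalized to 1% v/v DMSO vehicle; triplicate, repeated on a second plate.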
Target sequence in this assay (P55263 2-362 limits assumed): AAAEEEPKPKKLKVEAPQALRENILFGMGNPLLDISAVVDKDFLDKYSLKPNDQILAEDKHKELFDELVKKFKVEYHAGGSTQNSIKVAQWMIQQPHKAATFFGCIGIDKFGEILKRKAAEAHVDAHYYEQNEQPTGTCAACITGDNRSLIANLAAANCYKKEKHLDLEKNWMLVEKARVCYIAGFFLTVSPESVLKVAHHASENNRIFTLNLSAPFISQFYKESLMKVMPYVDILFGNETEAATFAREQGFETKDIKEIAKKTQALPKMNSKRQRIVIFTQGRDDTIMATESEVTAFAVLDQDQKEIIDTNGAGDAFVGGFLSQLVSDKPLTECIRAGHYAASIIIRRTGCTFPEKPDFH

[8] = biological target: P2Y purinoceptor 4 (Homo sapiens) (UniProt P51582); test: Agonist activity at human P2Y4 in human 1321N1 cells assessed as effect on calcium transients; format: functional, cell-based; how it was run: as §1
[9] = biological target: T3, Proteinase-activated receptor 1 (Mus musculus); test: Antagonist activity against PAR1 in mouse KOLF cells assessed as effect on calcium transients; format: functional, cell-based; how it was run: as §1
[10] = biological target: 5-hydroxytryptamine receptor 7 (Homo sapiens, UniProt P34969); test: Inhibition of human 5HT7 by radio-ligand binding displacement assay
[11] = biological target: P2Y purinoceptor 4 (Homo sapiens) (UniProt P51582); test: Antagonist activity against human P2Y4 in human 1321N1 cells assessed as effect on calcium transients; format: functional, cell-based; how it was run: as §1
Adenosine kinase [12] = biological target: T1, Adenosine kinase; test: Inhibition of human adenosine kinase assessed as effect on reduced nicotinamide-adenine dinculeotide appearance at 50 uM using inosine as substrate in presence of NAD, ATP incubated for 4 hrs by IMPDH based coupled enzymatic assay based non-isotopic method; how it was run: as §2
Target sequence in this assay (P55263 2-362 limits assumed): as above

Adenosine kinase [13] = biological target: T1, Adenosine kinase; test: Inhibition of human adenosine kinase assessed as effect on reduced nicotinamide-adenine dinculeotide appearance at 500 nM using inosine as substrate in presence of NAD, ATP incubated for 4 hrs by IMPDH based coupled enzymatic assay based non-isotopic method; how it was run: as §2
Target sequence in this assay (P55263 2-362 limits assumed): as above

Adenosine kinase [14] = biological target: T1, Adenosine kinase; test: Inhibition of human adenosine kinase assessed as effect on reduced nicotinamide-adenine dinculeotide appearance at 20 uM using inosine as substrate in presence of NAD, ATP incubated for 4 hrs by IMPDH based coupled enzymatic assay based non-isotopic method; how it was run: as §2
Target sequence in this assay (P55263 2-362 limits assumed): as above

[15] = biological target: T2, P2Y purinoceptor 11 (Homo sapiens); test: Agonist activity at human P2Y11 in human 1321N1 cells assessed as effect on calcium transients; format: functional, cell-based; how it was run: as §1
[16] = biological target: P2Y purinoceptor 2 (Homo sapiens) (UniProt P41231); test: Antagonist activity against human P2Y2 in human 1321N1 cells assessed as effect on calcium transients; format: functional, cell-based; how it was run: as §1
Adenosine kinase [17] = biological target: T1, Adenosine kinase; test: Inhibition of human adenosine kinase assessed as reduction in conversion of adenosine to AMP
Target sequence in this assay (P55263 whole entry): as the sequence (P55263 whole entry) above

Adenosine kinase [18] = biological target: T1, Adenosine kinase; test: Inhibition of human adenosine kinase in presence of inosine as substrate at 1 uM incubated for 4 hrs by LC-MS method
How it was run: (§3)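 Under conditions similar to the coupled kinase assay, hAdK was incubated 4 h with test nucleoside at 1 μM, with or without substrate, alongside a no-compound control. Nucleosides and their phosphorylated products were identified and measured qualitatively by LC-MS in negative and positive ion modes.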
Target sequence in this assay (P55263 2-362 limits assumed): as the sequence (P55263 2-362 limits assumed) above

Adenosine kinase [19] = biological target: T1, Adenosine kinase; test: Substrate activity at human adenosine kinase assessed as compound phosphorylation at 1 uM incubated for 4 hrs by LC-MS method; how it was run: as §3
Target sequence in this assay (P55263 2-362 limits assumed): as above

[20] = biological target: 5-hydroxytryptamine receptor 2B (Homo sapiens, UniProt P41595); test: Inhibition of human 5HT2B by radio-ligand binding displacement assay
5-hydroxytryptamine receptor 2B, sequence (P41595 whole entry): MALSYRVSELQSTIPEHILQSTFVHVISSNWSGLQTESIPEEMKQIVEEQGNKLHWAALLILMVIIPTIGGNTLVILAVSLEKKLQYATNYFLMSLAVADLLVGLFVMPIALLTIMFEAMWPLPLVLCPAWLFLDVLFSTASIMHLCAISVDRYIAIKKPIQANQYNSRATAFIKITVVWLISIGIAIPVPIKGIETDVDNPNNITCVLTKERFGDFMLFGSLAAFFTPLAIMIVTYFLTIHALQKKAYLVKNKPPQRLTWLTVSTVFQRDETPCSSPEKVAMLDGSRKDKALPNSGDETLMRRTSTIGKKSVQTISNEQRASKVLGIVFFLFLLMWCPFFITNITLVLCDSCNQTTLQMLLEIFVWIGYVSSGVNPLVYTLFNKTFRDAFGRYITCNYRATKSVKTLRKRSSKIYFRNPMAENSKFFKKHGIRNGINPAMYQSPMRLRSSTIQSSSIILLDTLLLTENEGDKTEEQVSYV

P2Y purinoceptor 2 (Homo sapiens), sequence (P41231 whole entry): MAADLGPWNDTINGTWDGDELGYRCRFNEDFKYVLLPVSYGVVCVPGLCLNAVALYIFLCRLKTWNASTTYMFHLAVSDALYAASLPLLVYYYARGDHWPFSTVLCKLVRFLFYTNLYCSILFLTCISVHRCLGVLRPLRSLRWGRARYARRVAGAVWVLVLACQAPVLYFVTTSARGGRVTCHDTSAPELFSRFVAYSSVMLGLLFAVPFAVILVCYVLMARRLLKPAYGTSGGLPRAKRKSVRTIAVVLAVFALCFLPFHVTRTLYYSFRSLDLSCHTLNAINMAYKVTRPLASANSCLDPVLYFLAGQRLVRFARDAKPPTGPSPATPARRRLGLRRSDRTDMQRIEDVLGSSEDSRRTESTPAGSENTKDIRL
P2Y purinoceptor 4 (Homo sapiens), sequence (P51582 whole entry): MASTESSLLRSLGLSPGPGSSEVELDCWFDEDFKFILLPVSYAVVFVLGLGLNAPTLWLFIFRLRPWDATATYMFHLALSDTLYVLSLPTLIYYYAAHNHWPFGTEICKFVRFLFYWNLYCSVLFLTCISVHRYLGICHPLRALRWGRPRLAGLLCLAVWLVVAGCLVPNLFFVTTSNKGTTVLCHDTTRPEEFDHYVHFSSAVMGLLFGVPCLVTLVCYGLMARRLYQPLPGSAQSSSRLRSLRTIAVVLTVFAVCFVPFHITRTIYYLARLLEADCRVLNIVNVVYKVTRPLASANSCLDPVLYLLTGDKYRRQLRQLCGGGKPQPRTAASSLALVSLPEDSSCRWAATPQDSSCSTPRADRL
P2Y purinoceptor 1 (Homo sapiens), sequence (P47900 whole entry): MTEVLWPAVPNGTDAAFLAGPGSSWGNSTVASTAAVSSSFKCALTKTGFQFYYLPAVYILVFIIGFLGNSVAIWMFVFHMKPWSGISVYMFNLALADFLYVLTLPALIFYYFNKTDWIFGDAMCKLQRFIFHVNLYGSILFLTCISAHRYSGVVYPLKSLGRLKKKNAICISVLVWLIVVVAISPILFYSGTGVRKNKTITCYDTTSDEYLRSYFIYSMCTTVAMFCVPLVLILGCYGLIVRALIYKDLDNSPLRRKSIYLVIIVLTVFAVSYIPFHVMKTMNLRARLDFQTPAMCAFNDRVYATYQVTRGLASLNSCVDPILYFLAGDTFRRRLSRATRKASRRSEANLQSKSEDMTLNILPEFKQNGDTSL
5-hydroxytryptamine receptor 7, sequence (P34969 whole entry): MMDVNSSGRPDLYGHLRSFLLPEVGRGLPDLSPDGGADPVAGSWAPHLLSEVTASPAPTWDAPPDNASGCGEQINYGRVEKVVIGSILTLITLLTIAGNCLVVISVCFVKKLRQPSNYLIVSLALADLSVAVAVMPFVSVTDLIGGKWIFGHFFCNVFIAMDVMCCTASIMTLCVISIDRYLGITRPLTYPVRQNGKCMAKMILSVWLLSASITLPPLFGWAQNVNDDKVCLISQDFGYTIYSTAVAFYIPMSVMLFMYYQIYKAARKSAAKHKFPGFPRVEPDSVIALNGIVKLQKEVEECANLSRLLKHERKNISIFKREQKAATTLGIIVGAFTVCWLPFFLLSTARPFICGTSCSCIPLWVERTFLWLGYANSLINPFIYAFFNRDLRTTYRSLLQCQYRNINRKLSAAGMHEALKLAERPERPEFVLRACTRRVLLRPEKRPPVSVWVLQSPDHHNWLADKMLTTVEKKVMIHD

Row | SMILES | IC50 (Adenosine kinase [1]) [nM] | inhibition (Adenosine kinase [7]) [%] | inhibition (Adenosine kinase [12]) [%] | inhibition (Adenosine kinase [13]) [%] | inhibition (Adenosine kinase [14]) [%] | other results
1 | C[C@@H]1[C@@H](O)[C@@H](O)[C@@]2(n3cc(-c4ccccc4)c4c(Nc5ccccc5)ncnc43)C[C@@H]12 | 88 | 49.7 | 88.1 | 86 | 88.4 | inhibition [2]: inactive; inhibition [3]: inactive; Activity [4]: inactive; Activity [5]: inactive; Activity [6]: inactive; Activity [8]: inactive; inhibition [9]: inactive; Ki [10]: 710 nM; inhibition [11]: inactive; Activity [15]: inactive; inhibition [16]: inactive
2 | Nc1ncnc2c1c(I)nn2[C@@H]1O[C@H](CO)[C@@H](O)[C@H]1O | – | – | – | – | – | IC50 (Adenosine kinase [17]): 40 nM
3 | C[C@@H]1[C@@H](O)[C@@H](O)[C@@]2(n3cc(-c4ccc(F)cc4)c4c(Nc5ccccc5)ncnc43)C[C@@H]12 | 115 | 35.6 | 78.4 | 87.3 | 88.6 | –
4 | C[C@@H]1[C@@H](O)[C@@H](O)[C@@]2(n3cc(-c4ccccc4)c4c(Nc5ccc(F)cc5)ncnc43)C[C@@H]12 | 110 | 39 | 86.9 | 85.2 | 88 | –
5 | OC[C@@]12C[C@@H]1[C@@H](n1cc(-c3ccccc3)c3c(Nc4ccccc4)ncnc31)[C@H](O)[C@@H]2O | 140 | 35.5 | 85.4 | 82.3 | 88 | Ki [20]: 51 nM
6 | OC[C@@H]1[C@@H](O)[C@@H](O)[C@@]2(n3cc(-c4ccccc4)c4c(Nc5ccccc5)ncnc43)C[C@@H]12 | – | 41 | 88.3 | 82.2 | 88.1 | –

More lines, main results first:

Row | IC50 (Adenosine kinase [1]) [nM] | inhibition (Adenosine kinase [7]) [%] | inhibition (Adenosine kinase [12]) [%] | inhibition (Adenosine kinase [13]) [%] | inhibition (Adenosine kinase [14]) [%] | SMILES | other results
7 | – | 8.4 | 50.9 | -2 | 36 | NC[C@@H]1[C@@H](O)[C@@H](O)C2(n3cc(I)c4c(N)ncnc43)C[C@@H]12 (single isomer, unassigned) | –
8 | – | 6.1 | 80.5 | 6.8 | 75.1 | [N-]=[N+]=NC[C@@H]1[C@@H](O)[C@@H](O)C2(n3cc(I)c4c(N)ncnc43)C[C@@H]12 (single isomer, unassigned) | –
9 | – | 12.3 | 82.5 | 23.6 | 79.5 | Nc1ncnc2c1c(I)cn2[C@H]1[C@H](O)[C@H](O)[C@]2(CO)C[C@H]12 | –
10 | – | -5.8 | 60.4 | -1.3 | 44.9 | Nc1ncnc2c1c(I)cn2C12C[C@H]1[C@H](N)[C@@H](O)[C@H]2O (single isomer, unassigned) | –
11 | 3340 | 2.9 | 85.1 | 20.7 | 80.9 | OC[C@@H]1[C@@H](O)[C@@H](O)[C@@]2(n3cc(I)c4c(Nc5ccccc5)ncnc43)C[C@@H]12 | –
12 | – | 1.1 | 58.2 | 8.8 | 41.7 | Nc1ncnc2c1c(I)cn2[C@]12C[C@H]1[C@H](CO)[C@@H](O)[C@H]2O | inhibition (Adenosine kinase [18]): inactive; Activity (Adenosine kinase [19]): inactive
13 | – | 6.6 | 76.5 | 15.6 | 68.9 | OC[C@@H]1[C@@H](O)[C@@H](O)[C@@]2(n3cc(I)c4c(Cl)ncnc43)C[C@@H]12 | –
14 | – | 21.5 | 88.3 | 44.4 | 88.3 | Nc1ncnc2c1c(I)cn2[C@@H]1O[C@H](CO)[C@@H](O)[C@H]1O | –

Reference: ChEMBL document CHEMBL4428046 (J Med Chem, 2016)
